Source: paper PMC6097486 (International Journal of Biological Sciences, 2018)
Where no end group is shown, it is not given here.

Experiments:
[1] = tested on: NSCLC; details: ref [7]-[9]; cited from earlier work
[2] = ref [10]; cited from earlier work
[3] = tested on: A549 cells; experiment: Tube formation assay on matrigel, A549 cells; assay type: cell-based, human; details: FGF2 10 ng/ml alone, 6 h, versus control (###P < 0.001)
[4] = tested on: FGFR1-ERK1/2 MAPK signaling pathway; experiment: FGFR1-ERK1/2 MAPK signaling activation by FGF2; assay type: cell-based, human; details: stimulation with FGF2; A549 and NCI-H460 cells
Summary of the method: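 A549 and NCI-H460 cells (FGFR1-high human NSCLC) grown in DMEM/high glucose with 10% FBS at 37°C, 5% CO₂. Treatment 2 h; FGFR1 inhibitor PD173074 (100 nM) as positive control. Lysate protein (30 µg) run on 10% SDS-PAGE, transferred to PVDF, blocked in 8% nonfat milk/TBST. Probed for pFGFR1 and pERK1/2 (1:1000), normalised to β-actin.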

[5] = tested on: FGFR1; experiment: Competitive elution of phage clones by FGF2; assay type: binding; details: 2 µg/ml FGF2, RT 1 h, 450 nm
Summary of the method: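 Phage clones (2 × 10^11 pfu/well) and control vcsM13 phage incubated on FGFR1 at RT for 1 h. Competitive elution with FGF2 (2 µg/ml) at RT for 1 h. Detection with anti-M13 mAb (37°C, 1 h), then goat anti-mouse IgG-HRP (37°C, 30 min) and TMB substrate. Absorbance read at 450 nm.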

[6] = tested on: CAM; experiment: Chick chorioallantoic membrane; assay type: in vivo; details: FGF2 10 ng/ml alone, 24 h
Summary of the method: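 Test peptide applied with FGF2 (10 ng/ml) onto the CAM surface on day 8 of egg incubation. Incubation continued for 24 h, then the CAM surface was photographed to assess angiogenesis.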

[7] = Gross toxicity and body weight in A549 xenograft nude mice; assay type: in vivo, BALB/cA nude mice; details: 5 mg/kg/day i.p., 28 days
Summary of the method: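 Female athymic nu/nu BALB/cA mice, 7 weeks old, SPF housing, received subcutaneous A549 cells (2 × 10^6 cells in 200 μL saline, mixed 1:1 with matrigel) into upper and lower back. Two days later, test compound in saline was given i.p. for 28 days; controls got the same volume of saline. Body weight was recorded weekly.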

[8] = biological target: T1, human FGFR1 protein (human, UniProt P11362 22-376); experiment: SPR
T1 sequence (looked up): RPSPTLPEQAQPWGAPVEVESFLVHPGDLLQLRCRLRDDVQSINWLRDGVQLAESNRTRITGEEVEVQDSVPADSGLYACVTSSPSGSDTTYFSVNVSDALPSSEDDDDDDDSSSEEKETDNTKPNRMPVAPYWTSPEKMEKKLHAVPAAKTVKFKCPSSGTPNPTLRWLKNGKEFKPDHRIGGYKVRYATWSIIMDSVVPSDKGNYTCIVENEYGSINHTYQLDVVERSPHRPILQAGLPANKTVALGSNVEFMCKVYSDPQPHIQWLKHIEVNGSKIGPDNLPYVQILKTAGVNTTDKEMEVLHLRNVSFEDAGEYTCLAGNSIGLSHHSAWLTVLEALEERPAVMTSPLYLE

Molecule: COc1cc(OC)cc(-c2cc3cnc(N)nc3nc2NC(=O)NC(C)(C)C)c1 [PD166866]
- growth of NSCLC [1]: suppress the growth of NSCLC

Molecule: CCN(CC)CCCCNc1ncc2cc(-c3cc(OC)cc(OC)c3)c(NC(=O)NC(C)(C)C)nc2n1 [PD173074]
- toxicity / clinical progress [2]: failed to enter phase II clinical trials due to their high toxicities
- growth of NSCLC [1]: suppress the growth of NSCLC

Molecule: Cc1c[nH]c(/C=C2\C(=O)Nc3ccccc32)c1CCC(=O)O [SU5402]
- toxicity / clinical progress [2]: failed to enter phase II clinical trials due to their high toxicities
- growth of NSCLC [1]: suppress the growth of NSCLC

Molecule: FGF2: Specific ligand of FGFR1 (PeproTech)
- tube formation [3]: significantly induce tube formation
- activation of FGFR1-ERK1/2 MAPK signaling pathway [4]: evident
- elution efficiency for the phage clones [5]: high elution efficiency
- angiogenesis [6]: significantly induce angiogenesis

Molecule: FHDAWPNLSKSS [R1-P2]
- toxicity observed ([7]; n = 5): no remarkable toxicity observed
- abnormal gross phenotypes including weight loss ([7]; n = 5, body weight recorded weekly): no signs of abnormal gross phenotypes including weight loss

Molecule: FHDAWPNLSKSS [peptide R1-P2]
- Kd [8]: ~154 nM
